The subject of experiment [1] is Mus musculus. The experiment in a line: Effect on compound induced hypothermia in Swiss Albino mouse at 2.5 mg/kg, ip in presence of 0.1 mg/kg WAY 100635 after 60 mins relative to control. The format is functional. In short, it runs like this: (§1)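 Male Albino Swiss mice; WAY 100635 0.1 mg/kg sc (in distilled water) 15 min before ip compound (1% Tween 80); rectal temperature at 30 and 60 min after compound; Δt from basal; n = 8/group; mean ± SEM.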

The test system of experiment [2] is Mus musculus. The experiment is described as follows: Anxiolytic activity in Swiss Albino mouse assessed as number of punished crossings for 60 secs at 2.5 mg/kg, ip administered 30 mins before the test in four-plate test. Conditions: route intraperitoneal. The format is functional. The essentials:
(§2)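 Male Albino Swiss mice (24-28 g), ip in 1% Tween 80 (10 mL/kg) 30 min before test; box with four metal floor plates, 120 V for 0.5 s on each plate-to-plate crossing after 15 s free exploration, 3 s shock-free if running continues; punished crossings counted over 60 s; n = 9-10/group; mean ± SEM.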

Experiment [3] relates to Mus musculus. The experiment in a line: Anxiolytic activity in Swiss Albino mouse assessed as number of punished crossings for 60 secs at 5 mg/kg, ip administered 30 mins before the test in four-plate test. The format is functional. The note with it: route intraperitoneal. The essentials:
as §2

In experiment [4] the test system is Mus musculus. The experiment is described as follows: Anxiolytic activity in Swiss Albino mouse assessed as number of punished crossings for 60 secs at 10 mg/kg, ip administered 30 mins before the test in four-plate test. It counts as functional. The note with it: route intraperitoneal. The essentials: as §2
Experiment [5] concerns the target T1, 5-hydroxytryptamine receptor 1A (Rattus norvegicus, UniProt P19327).
T1 sequence (P19327 whole entry): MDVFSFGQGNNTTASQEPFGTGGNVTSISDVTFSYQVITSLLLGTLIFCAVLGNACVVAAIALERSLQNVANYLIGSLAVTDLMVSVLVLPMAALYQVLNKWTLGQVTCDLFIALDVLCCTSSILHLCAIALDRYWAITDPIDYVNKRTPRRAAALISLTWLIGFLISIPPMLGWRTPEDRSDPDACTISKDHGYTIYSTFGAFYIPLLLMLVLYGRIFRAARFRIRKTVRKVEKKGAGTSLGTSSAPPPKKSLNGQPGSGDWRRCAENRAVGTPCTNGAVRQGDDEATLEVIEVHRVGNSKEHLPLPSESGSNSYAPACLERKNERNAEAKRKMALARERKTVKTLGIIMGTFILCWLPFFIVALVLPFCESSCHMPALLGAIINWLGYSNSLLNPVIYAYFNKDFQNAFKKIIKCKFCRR
The experiment in a line: Displacement of [3H]8-OH-DPAT from rat brain 5HT1A receptor. The essentials:
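Rat hippocampal membranes; 1 nM [3H]-8-OH-DPAT; nonspecific binding with 10 μM 5-HT; 8–10 competitor concentrations in triplicate, ≥3 experiments; GF/B filtration, ice-cold buffer washes, scintillation counting; Ki by nonlinear regression with Cheng–Prusoff.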

The target in experiment [6] is 5-hydroxytryptamine receptor 2A (Rattus norvegicus, UniProt P14842). The experiment is described as follows: Displacement of [3H]ketanserin from rat brain 5HT2A receptor. The essentials:
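Rat brain membranes; 0.6 nM [3H]-ketanserin; nonspecific binding with 1 μM methysergide; 8–10 competitor concentrations in triplicate, ≥3 experiments; GF/B filtration, scintillation counting; Ki via Cheng–Prusoff.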

Experiment [7] deals with 5-hydroxytryptamine receptor 7 (Rattus norvegicus, UniProt P32305). The experiment is described as follows: Displacement of [3H]5CT from 5HT7 receptor in Wistar rat hyphalamic membrane. The format is cell membranes. (Displacement assays read how much labelled ligand stays bound in the presence of the test substance.)
5-hydroxytryptamine receptor 7, sequence (P32305 whole entry): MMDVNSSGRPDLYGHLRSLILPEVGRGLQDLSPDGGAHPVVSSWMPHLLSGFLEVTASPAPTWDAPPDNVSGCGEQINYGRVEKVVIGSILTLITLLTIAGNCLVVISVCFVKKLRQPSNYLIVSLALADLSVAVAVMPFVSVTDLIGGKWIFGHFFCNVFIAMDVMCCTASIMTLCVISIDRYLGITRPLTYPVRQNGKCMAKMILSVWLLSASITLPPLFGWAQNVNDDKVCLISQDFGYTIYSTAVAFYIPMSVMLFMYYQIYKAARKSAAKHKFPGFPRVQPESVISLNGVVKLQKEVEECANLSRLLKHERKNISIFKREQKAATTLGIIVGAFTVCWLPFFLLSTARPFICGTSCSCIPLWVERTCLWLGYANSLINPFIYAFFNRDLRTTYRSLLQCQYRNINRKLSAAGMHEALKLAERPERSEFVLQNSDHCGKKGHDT
Experiment [8] deals with Mus musculus. The experiment in a line: Decrease in body temperature in Swiss Albino mouse at 2.5 mg/kg, ip administered 30 mins before the test measured after 30 mins relative to control. Conditions: route intraperitoneal. The format is functional. In short, it runs like this: (§3)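 Male Albino Swiss mice (24-28 g) given compound ip in 1% aqueous Tween 80 (10 mL/kg); rectal temperature read at 30, 60, 90 and 120 min post-dose; Δt versus basal temperature taken at start (initial ~36.0 °C); n = 8/group; mean ± SEM.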

For experiment [9], the system named is Mus musculus. The experiment in a line: Decrease in body temperature in Swiss Albino mouse at 2.5 mg/kg, ip administered 30 mins before the test measured after 60 mins relative to control. The format is functional. Conditions: route intraperitoneal. In short, it runs like this: as §3
Experiment [10] relates to Mus musculus. The experiment is described as follows: Decrease in body temperature in Swiss Albino mouse at 2.5 mg/kg, ip administered 30 mins before the test measured after 90 mins relative to control. It counts as functional. Conditions: route intraperitoneal. The essentials:
as §3

For experiment [11], the system named is Mus musculus. The experiment is described as follows: Decrease in body temperature in Swiss Albino mouse at 2.5 mg/kg, ip administered 30 mins before the test measured after 120 mins relative to control. It counts as functional. The note with it: route intraperitoneal. The essentials: as §3
For experiment [12], the system named is Mus musculus. The experiment in a line: Decrease in body temperature in Swiss Albino mouse at 5 mg/kg, ip administered 30 mins before the test measured after 30 mins relative to control. Conditions: route intraperitoneal. It counts as functional. In short, it runs like this: as §3
The test system of experiment [13] is Mus musculus. The experiment in a line: Decrease in body temperature in Swiss Albino mouse at 5 mg/kg, ip administered 30 mins before the test measured after 60 mins relative to control. The note with it: route intraperitoneal. The format is functional. In short, it runs like this:
as §3

Experiment [14] deals with Mus musculus. The experiment in a line: Decrease in body temperature in Swiss Albino mouse at 5 mg/kg, ip administered 30 mins before the test measured after 90 mins relative to control. It counts as functional. Conditions: route intraperitoneal. The essentials:
as §3

Experiment [15] concerns Mus musculus. The experiment is described as follows: Decrease in body temperature in Swiss Albino mouse at 5 mg/kg, ip administered 30 mins before the test measured after 120 mins relative to control. The note with it: route intraperitoneal. It counts as functional. The essentials: as §3
The subject of experiment [16] is Mus musculus. The experiment is described as follows: Effect on compound induced hypothermia in Swiss Albino mouse at 2.5 mg/kg, ip in presence of 0.1 mg/kg WAY 100635 after 30 mins relative to control. It counts as functional. In short, it runs like this:
as §1

For experiment [17], the system named is Mus musculus. The experiment is described as follows: Antidepressant activity in Swiss Albino mouse assessed as immobility time during final 4 mins of 6 mins session at 2.5 mg/kg, ip administered 30 mins before the test in forced-swimming test. The format is functional. The note with it: route intraperitoneal. In short, it runs like this: (§4)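 Male Albino Swiss mice (24-28 g), ip in 1% aqueous Tween 80 suspension (10 mL/kg), 30 min pretest; single glass cylinder (25 cm high, 10 cm diameter), 6 cm water at 23–25 °C for 6 min; immobility (floating, minimal head-keeping movements) timed over final 4 min; n = 9-10/group; mean ± SEM.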

Experiment [18] deals with Mus musculus. The experiment in a line: Antidepressant activity in Swiss Albino mouse assessed as immobility time during final 4 mins of 6 mins session at 5 mg/kg, ip administered 30 mins before the test in forced-swimming test. The format is functional. The note with it: route intraperitoneal. The essentials: as §4
In experiment [19] the test system is Mus musculus. The experiment is described as follows: Antidepressant activity in Swiss Albino mouse assessed as immobility time during final 4 mins of 6 mins session at 10 mg/kg, ip administered 30 mins before the test in forced-swimming test. The format is functional. Conditions: route intraperitoneal. The essentials:
as §4

Experiment [20] concerns Mus musculus. The experiment is described as follows: Antidepressant activity in Swiss Albino mouse assessed as immobility time during final 4 mins of 6 mins session at 20 mg/kg, ip administered 30 mins before the test in forced-swimming test. It counts as functional. The note with it: route intraperitoneal. In short, it runs like this: as §4
Experiment [21] concerns Mus musculus. The experiment in a line: Locomotor activity in Swiss Albino mouse assessed as number of crossings in 6 mins at 5 mg/kg, ip administered 30 mins before the test. It counts as functional. Conditions: route intraperitoneal. In short, it runs like this: (§5)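 Male Albino Swiss mice dosed ip 30 min before test (compound in 1% Tween 80; imipramine in distilled water); individual cages with IR beam sensors, consecutive beam breaks scored as ambulatory counts during first 6 min and over a 30-min session; n = 10/group; mean ± SEM.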

The test system of experiment [22] is Mus musculus. The experiment in a line: Locomotor activity in Swiss Albino mouse assessed as number of crossings in 6 mins at 10 mg/kg, ip administered 30 mins before the test. It counts as functional. The note with it: route intraperitoneal. The essentials:
as §5

Experiment [23] has as its system Mus musculus. The experiment in a line: Locomotor activity in Swiss Albino mouse assessed as number of crossings in 6 mins at 20 mg/kg, ip administered 30 mins before the test. It counts as functional. Conditions: route intraperitoneal. In short, it runs like this:
as §5

Experiment [24] relates to Mus musculus. The experiment in a line: Locomotor activity in Swiss Albino mouse assessed as number of crossings in 30 mins at 5 mg/kg, ip administered 30 mins before the test. The format is functional. Conditions: route intraperitoneal. The essentials:
as §5

The subject of experiment [25] is Mus musculus. The experiment is described as follows: Locomotor activity in Swiss Albino mouse assessed as number of crossings in 30 mins at 10 mg/kg, ip administered 30 mins before the test. The format is functional. Conditions: route intraperitoneal. The essentials:
as §5

In experiment [26] the test system is Mus musculus. The experiment is described as follows: Locomotor activity in Swiss Albino mouse assessed as number of crossings in 30 mins at 20 mg/kg, ip administered 30 mins before the test. It counts as functional. The note with it: route intraperitoneal. The essentials:
as §5

In experiment [27] the test system is Mus musculus. The experiment is described as follows: Effect on compound induced hypothermia in Swiss Albino mouse at 5 mg/kg in presence of 0.1 mg/kg WAY 100635 after 60 mins relative to control. The format is functional. In short, it runs like this: (§6)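 Male Albino Swiss mice. WAY 100635 (0.1 mg/kg sc, in distilled water) given 15 min before the agonist (5 mg/kg sc, in saline). Rectal temperature recorded 30 and 60 min after agonist and expressed as Δt from basal; n = 8 per group; compared with vehicle + agonist group.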

The test system of experiment [28] is Mus musculus. The experiment is described as follows: Effect on compound induced hypothermia in Swiss Albino mouse at 5 mg/kg, sc in presence of 0.1 mg/kg WAY 100635 after 30 mins relative to control. It counts as functional. In short, it runs like this: as §6
For experiment [29], the system named is Mus musculus. The experiment is described as follows: Decrease in body temperature in Swiss Albino mouse at 5 mg/kg, sc after 60 mins relative control. It counts as functional. The note with it: route subcutaneous. In short, it runs like this: (§7)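 Male Albino Swiss mice (24-28 g); drug dissolved in saline, injected sc at 10 mL/kg. Rectal temperature recorded with a thermometer at 30 and 60 min after injection. Result expressed as change (Δt) from basal temperature taken at the start of the experiment; n = 8 per group; mean ± SEM versus vehicle.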

Experiment [30] deals with Mus musculus. The experiment is described as follows: Decrease in body temperature in Swiss Albino mouse at 5 mg/kg, sc after 30 mins relative control. It counts as functional. The note with it: route subcutaneous. The essentials:
as §7

5-hydroxytryptamine receptor 2A, sequence (P14842 whole entry): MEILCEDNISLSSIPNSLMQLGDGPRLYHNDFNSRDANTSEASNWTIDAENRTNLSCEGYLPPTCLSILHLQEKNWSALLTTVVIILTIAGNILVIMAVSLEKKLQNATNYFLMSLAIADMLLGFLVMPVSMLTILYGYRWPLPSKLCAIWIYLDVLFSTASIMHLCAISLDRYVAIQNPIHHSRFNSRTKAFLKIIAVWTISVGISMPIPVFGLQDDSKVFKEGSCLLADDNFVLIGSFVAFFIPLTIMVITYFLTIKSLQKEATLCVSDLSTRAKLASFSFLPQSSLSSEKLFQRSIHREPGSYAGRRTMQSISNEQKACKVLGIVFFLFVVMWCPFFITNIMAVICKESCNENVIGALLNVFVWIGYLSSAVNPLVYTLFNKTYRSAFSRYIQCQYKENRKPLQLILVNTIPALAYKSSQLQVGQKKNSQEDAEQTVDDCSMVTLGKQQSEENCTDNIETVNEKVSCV

Broadly, the Ki is a measure of affinity in units of concentration, obtained from inhibition or displacement. Higher therefore signals a looser hold on the target. Regarding `CCOc1nc2c(c(=O)n(C)c(=O)n2C)n1CCCCN1CCN(c2ccccc2OC)CC1.Cl`, the Activity in the experiment with Mus musculus [1] is -0.3 °C; with Mus musculus [2], 4.1; with Mus musculus [3], 5.8; in the experiment on Mus musculus [4] it was 3.8; with Mus musculus [8], -1.5 °C; with Mus musculus [9], -1 °C. For the same compound, the Activity with Mus musculus [10] was -0.9 °C; with Mus musculus [11], -0.7 °C; with Mus musculus [12], -2.5 °C; in the experiment on Mus musculus [13], -1.9 °C; in the experiment with Mus musculus [14], -1.5 °C; with Mus musculus [15] it was -1.3 °C. For the same compound, the Activity in the experiment on Mus musculus [16] was -0.5 °C; in the experiment with Mus musculus [17] it was 154.4 s; in the experiment on Mus musculus [18], 126.9 s; in the experiment with Mus musculus [19] it was 122.6 s; with Mus musculus [20], 178.2 s; in the experiment with Mus musculus [21], 125.5. In addition, the Activity amounted to 56.2 in the experiment with Mus musculus [22]; 11.1 in the experiment on Mus musculus [23]; 325 in the experiment on Mus musculus [24]; 193.4 with Mus musculus [25]; 19.5 with Mus musculus [26]. Further, the Ki in experiment [5] is 11 nM; in experiment [6], 253 nM; in experiment [7] it was 54 nM.

As to `CCCN(CCC)C1CCc2cccc(O)c2C1` (stereo not given) [8-OH-DPAT], the Activity in the experiment with Mus musculus [27] is 0.1 °C; in the experiment on Mus musculus [28], -0.1 °C; with Mus musculus [29] it was -0.7 °C; in the experiment on Mus musculus [30], -1 °C.

The values above are taken from ChEMBL document CHEMBL1143707, “7-Arylpiperazinylalkyl and 7-tetrahydroisoquinolinylalkyl derivatives of 8-alkoxy-purine-2,6-dione and some of their purine-2,6,8-trione analogs as 5-HT(1A), 5-HT(2A), and 5-HT(7) serotonin receptor ligands” (Bioorg Med Chem, 2007).
